Source: ChEMBL document CHEMBL1828498, “Identification and characterization of a novel integrin-linked kinase inhibitor” (J Med Chem, 2011)
The source made the active and inactive calls. The calls are words filed in the database; no cut-off is given here.

Tests used:
SK-BR-3 [1] = assay: Antiproliferative activity against human SKBR3 cells assessed as suppression of cell viability by MTT assay; type: functional, cell-based
Method in brief: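 Cancer lines seeded 5000/well and nonmalignant PrEC/MEC 8000/well in 10% FBS, 24 h before treatment. Compound exposure 24 h in 5% FBS medium, 0.1% final DMSO. MTT (0.25 mg/mL) for 1 h at 37°C, dye solubilized in DMSO, absorbance read at 570 nm. Mean ± SD, n = 6.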

[2] = tested on: 3-phosphoinositide dependent protein kinase-2, PDK2; assay: Inhibition of PDK2 in human MDA-MB-231 cells assessed as Akt Ser-473 dephosphorylation by Western blot analysis; type: functional, cell-based
Method in brief: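 Cells exposed 24 h in 5% FBS medium, final DMSO 0.1%; lysed in 1% SDS/10 mM EDTA/50 mM Tris pH 8.1, equal protein on SDS-PAGE, nitrocellulose, primary antibody 1:1000 at 4°C for 2 h, HRP secondary 1:5000, ECL detection; blots representative of three independent experiments.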

[3] = biological target: T1, Scaffold protein ILK (Homo sapiens) (UniProt Q13418); assay: Inhibition of ILK in human PC3 cells assessed as decrease in GSK3-beta phosphorylation by Western blot analysis; type: cell-based; conditions: PC-3
T1 sequence (whole entry): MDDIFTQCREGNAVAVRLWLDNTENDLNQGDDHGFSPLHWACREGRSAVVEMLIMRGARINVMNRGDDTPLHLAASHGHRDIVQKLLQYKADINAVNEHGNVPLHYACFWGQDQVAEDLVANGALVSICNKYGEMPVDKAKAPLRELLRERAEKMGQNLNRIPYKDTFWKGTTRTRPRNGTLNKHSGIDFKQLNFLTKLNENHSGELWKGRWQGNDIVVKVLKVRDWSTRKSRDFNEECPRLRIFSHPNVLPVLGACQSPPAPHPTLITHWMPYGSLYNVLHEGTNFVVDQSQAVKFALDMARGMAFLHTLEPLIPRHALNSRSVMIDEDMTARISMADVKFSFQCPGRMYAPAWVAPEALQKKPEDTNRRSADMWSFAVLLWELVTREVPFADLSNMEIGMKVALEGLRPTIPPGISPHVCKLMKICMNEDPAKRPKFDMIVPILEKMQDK
Method in brief: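 PC-3 and MDA-MB-231 cells exposed 24 h in 5% FBS medium across a concentration series. Phospho-GSK3β (Ser9) and phospho-MLC (Thr18/Ser19) detected by immunoblot: SDS lysis, primary 1:1000 at 4°C for 2 h, HRP secondary, ECL. Representative of three experiments.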

PC-3 [4] = assay: Reduction in YB-1 mRNA expression in human PC3 cells after 24 hrs by RT-PCR analysis; type: functional, cell-based
Method in brief: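 PC-3, PC-3/CA-ILK, SKBR3 and SKBR3/CA-ILK cells treated 24 h in 5% FBS medium; total RNA from 1 × 10^6 cells by Trizol, 1 μg reverse-transcribed, then PCR with gene-specific primers and β-actin reference.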

SK-BR-3 [5] = assay: Reduction in YB-1 concentration in human SKBR3 cells after 24 hrs by Western blot analysis; type: functional, cell-based
Method in brief: (§1)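 PC-3 versus stable PC-3/CA-ILK, or SKBR3 versus transient SKBR3/CA-ILK (electroporation, used 48 h after), treated 24 h in 5% FBS medium; immunoblotting with ECL; representative of three experiments.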

SK-BR-3 [6] = assay: Reduction in YB-1 concentration in human SKBR3 cells expressing constitutively active ILK after 24 hrs by Western blot analysis; type: functional, cell-based; method in brief: as §1
[7] = biological target: Proto-oncogene tyrosine-protein kinase ROS (Homo sapiens) (UniProt P08922); assay: Inhibition of Ros at 5 uM assessed as remaining activity
Chain of Proto-oncogene tyrosine-protein kinase ROS (Homo sapiens) (P08922 whole entry): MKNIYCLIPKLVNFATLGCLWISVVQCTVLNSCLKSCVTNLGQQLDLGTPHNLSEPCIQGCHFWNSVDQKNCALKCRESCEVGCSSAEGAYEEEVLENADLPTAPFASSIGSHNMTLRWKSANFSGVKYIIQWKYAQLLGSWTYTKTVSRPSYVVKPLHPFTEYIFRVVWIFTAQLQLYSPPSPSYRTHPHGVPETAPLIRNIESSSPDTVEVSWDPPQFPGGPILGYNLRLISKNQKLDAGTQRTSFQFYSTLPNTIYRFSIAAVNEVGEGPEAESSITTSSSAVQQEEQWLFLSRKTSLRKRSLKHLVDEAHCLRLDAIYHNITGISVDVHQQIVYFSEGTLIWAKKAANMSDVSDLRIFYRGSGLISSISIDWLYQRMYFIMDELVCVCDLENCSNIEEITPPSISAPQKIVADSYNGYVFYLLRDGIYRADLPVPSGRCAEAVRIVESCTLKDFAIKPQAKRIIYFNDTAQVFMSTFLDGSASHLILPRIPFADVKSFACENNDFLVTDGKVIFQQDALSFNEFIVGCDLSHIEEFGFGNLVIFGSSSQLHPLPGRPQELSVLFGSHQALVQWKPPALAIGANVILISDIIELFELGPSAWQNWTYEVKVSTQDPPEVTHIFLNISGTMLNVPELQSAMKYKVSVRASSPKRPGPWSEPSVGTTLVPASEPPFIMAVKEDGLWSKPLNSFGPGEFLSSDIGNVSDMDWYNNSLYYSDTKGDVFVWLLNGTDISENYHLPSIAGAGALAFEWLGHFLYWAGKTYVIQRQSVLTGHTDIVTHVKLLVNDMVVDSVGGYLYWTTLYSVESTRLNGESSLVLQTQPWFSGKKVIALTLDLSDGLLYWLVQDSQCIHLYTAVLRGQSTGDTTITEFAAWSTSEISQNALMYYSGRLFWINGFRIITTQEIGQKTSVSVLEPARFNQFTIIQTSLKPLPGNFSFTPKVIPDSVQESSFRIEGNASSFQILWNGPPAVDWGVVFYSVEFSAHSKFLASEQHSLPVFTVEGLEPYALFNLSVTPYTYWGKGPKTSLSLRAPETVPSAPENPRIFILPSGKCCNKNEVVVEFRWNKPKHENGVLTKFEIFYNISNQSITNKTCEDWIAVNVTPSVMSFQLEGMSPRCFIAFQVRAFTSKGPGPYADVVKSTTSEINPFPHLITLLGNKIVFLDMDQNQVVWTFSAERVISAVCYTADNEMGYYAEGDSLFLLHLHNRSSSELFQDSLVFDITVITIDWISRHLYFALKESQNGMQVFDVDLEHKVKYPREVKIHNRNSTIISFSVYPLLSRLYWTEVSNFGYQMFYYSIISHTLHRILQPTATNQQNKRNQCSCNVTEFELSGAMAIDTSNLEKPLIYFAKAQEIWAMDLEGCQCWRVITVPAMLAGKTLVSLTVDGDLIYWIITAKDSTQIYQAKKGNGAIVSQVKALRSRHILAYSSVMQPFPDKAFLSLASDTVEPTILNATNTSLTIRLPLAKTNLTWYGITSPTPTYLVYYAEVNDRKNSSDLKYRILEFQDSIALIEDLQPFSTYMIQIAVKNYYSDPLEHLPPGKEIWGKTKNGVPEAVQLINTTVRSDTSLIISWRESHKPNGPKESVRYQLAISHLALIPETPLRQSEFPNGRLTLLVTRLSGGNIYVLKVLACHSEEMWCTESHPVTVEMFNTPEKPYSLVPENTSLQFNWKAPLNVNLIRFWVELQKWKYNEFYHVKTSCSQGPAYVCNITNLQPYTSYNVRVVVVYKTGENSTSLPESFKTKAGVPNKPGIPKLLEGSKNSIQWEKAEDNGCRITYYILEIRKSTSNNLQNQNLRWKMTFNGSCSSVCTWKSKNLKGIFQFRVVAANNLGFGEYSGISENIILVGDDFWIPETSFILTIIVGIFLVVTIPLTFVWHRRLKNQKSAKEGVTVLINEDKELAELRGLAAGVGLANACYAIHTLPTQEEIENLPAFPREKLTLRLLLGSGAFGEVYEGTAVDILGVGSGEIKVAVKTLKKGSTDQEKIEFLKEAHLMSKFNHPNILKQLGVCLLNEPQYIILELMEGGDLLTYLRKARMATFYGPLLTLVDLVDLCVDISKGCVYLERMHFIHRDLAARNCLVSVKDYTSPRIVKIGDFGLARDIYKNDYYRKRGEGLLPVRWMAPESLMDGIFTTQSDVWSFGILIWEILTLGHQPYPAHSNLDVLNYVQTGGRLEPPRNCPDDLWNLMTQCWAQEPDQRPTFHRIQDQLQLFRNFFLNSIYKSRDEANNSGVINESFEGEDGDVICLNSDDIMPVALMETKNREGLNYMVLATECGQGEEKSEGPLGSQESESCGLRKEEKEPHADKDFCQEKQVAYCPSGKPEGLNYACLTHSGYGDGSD

[8] = biological target: Ribosomal protein S6 kinase beta-1 (Homo sapiens) (UniProt P23443); assay: Inhibition of p70S6K in human PC3 cells assessed as decrease in phosphorylated S6 by Western blot analysis; type: cell-based; conditions: PC-3
Chain of Ribosomal protein S6 kinase beta-1 (Homo sapiens) (P23443 whole entry, looked up): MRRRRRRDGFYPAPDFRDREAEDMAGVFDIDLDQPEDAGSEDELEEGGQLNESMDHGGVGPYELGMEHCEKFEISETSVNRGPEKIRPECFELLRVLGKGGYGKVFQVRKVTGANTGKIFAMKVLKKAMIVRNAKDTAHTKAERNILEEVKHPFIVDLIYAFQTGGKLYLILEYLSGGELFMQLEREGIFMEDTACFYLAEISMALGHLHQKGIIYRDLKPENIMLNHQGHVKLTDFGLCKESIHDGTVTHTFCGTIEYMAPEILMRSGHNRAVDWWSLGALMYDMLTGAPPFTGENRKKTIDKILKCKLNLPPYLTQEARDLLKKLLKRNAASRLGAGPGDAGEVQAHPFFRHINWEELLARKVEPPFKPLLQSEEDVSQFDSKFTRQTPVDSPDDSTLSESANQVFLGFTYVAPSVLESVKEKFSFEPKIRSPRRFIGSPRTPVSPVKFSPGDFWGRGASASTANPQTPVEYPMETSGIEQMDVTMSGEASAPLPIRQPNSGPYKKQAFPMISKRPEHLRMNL
Method in brief: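 PC-3 cells (parental, or stable GFP-CA-ILK clones selected with G418 250 μg/mL and GFP sorting) exposed 24 h in 5% FBS medium; SDS lysis, immunoblot at 1:1000 primary, ECL; representative of three experiments.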

[9] = biological target: T1, Scaffold protein ILK (Homo sapiens); assay: Inhibition of ILK in human PC3 cells expressing constitutively active ILK assessed as decrease in phosphorylated p38 concentration by Western blot analysis; type: cell-based; conditions: PC-3
Method in brief: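 Stable PC-3 clones expressing GFP-CA-ILK (G418 250 μg/mL selection, GFP sorting) treated 24 h in 5% FBS medium. Phospho-ERK1/2 and phospho-p38 detected by immunoblot with ECL. Representative of three experiments.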

PC-3 [10] = assay: Induction of autophagy in human PC3 cells assessed as LC3-II conversion by Western blot analysis; type: functional, cell-based
Method in brief: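 PC-3 cells treated 24 h in 5% FBS medium. Lysed in 1% SDS/10 mM EDTA/50 mM Tris pH 8.1, equal protein on SDS-PAGE, primary antibody 1:1000 at 4°C for 2 h, HRP secondary, ECL detection. Read-outs PARP cleavage and LC3-II conversion; blots representative of three experiments.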

PC-3 [11] = assay: Induction of autophagy in human PC3 cells expressing Atg5 siRNA assessed as LC3-II conversion by Western blot analysis; type: functional, cell-based
Method in brief: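 Transient Atg5 siRNA transfection of PC-3 by electroporation, cells used 48 h later, then treated. LC3-II conversion detected by immunoblot: SDS lysis, antibody 1:1000 at 4°C for 2 h, ECL. Representative of three independent experiments.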

PC-3 [12] = assay: Suppression of tumor growth in human PC3 cells xenografted in nude mouse at 25 mg/kg/day, po administered for 35 days relative to control; type: functional
Method in brief: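 Male NCr athymic nude mice, s.c. 0.5 × 10^6 PC-3 cells in 50% Matrigel; established tumors randomized (n=6) to daily oral gavage in 0.5% methylcellulose/0.1% Tween 80 in water, 10 μL/g, 35 days; weekly caliper volume = width² × length × 0.52; mean ± SEM, ANOVA or t-test.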

Mus musculus [13] = assay: Toxicity in nude mouse assessed as weight loss at 50 mg/kg, po administered for 35 days; type: organism-based; parameters: dose 50 mg/kg, route oral; conditions: in vivo, 840 h
Method in brief: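 Male NCr nude mice bearing s.c. PC-3 tumors, dosed once daily by oral gavage in 0.5% methylcellulose/0.1% Tween 80 vehicle, 10 μL/g, for 35 days; body weight recorded weekly.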

Mus musculus [14] = assay: Decrease in phosphorylation of YB-1 in human PC3 cells xenografted nude mouse tumor lysate at 25 mg/kg, po administered for 35 days by Western blot analysis; type: functional, organism-based; parameters: dose 25 mg/kg; conditions: Neoplasm, PC-3
Method in brief: (§2)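 Male NCr athymic nude mice, 5–7 weeks, with s.c. PC-3 xenografts (0.5 × 10^6 cells in 50% Matrigel), dosed by oral gavage once daily for 35 days. Vehicle 0.5% methylcellulose, 0.1% Tween 80 in water, 10 μL/g. Tumors snap-frozen at sacrifice; three tumors per group immunoblotted.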

Mus musculus [15] = assay: Decrease in phosphorylation of HER2 in human PC3 cells xenografted nude mouse tumor lysate at 25 mg/kg, po administered for 35 days by Western blot analysis; type: functional, organism-based; parameters: dose 25 mg/kg; conditions: Neoplasm, PC-3; method in brief: as §2
[16] = biological target: 3-phosphoinositide-dependent protein kinase 1 (Homo sapiens) (UniProt O15530); assay: Inhibition of PDK1 at 5 uM assessed as remaining activity
Chain of 3-phosphoinositide-dependent protein kinase 1 (Homo sapiens) (O15530 whole entry, looked up): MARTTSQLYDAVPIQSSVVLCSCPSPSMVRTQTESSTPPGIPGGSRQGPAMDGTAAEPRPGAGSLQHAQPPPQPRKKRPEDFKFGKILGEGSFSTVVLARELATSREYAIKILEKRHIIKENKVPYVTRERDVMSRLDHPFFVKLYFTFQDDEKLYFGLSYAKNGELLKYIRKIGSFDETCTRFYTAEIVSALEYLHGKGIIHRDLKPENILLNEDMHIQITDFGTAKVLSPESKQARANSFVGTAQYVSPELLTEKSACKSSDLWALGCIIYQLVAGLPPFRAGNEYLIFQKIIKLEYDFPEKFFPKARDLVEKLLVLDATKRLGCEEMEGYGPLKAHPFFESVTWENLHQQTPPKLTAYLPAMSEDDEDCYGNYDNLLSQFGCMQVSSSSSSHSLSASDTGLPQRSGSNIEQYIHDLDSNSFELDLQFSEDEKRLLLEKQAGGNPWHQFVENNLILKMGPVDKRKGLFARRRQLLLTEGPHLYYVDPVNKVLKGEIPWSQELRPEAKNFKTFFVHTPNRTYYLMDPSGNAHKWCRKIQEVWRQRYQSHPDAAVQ

IC50 (SK-BR-3 [1]): 1800 nM
inhibition [3]: Active
Activity [7]: 103%
inhibition [8]: Active
inhibition [9]: inactive
Activity [16]: 94%
Structure (SMILES): CNC(=O)CCc1cc(-c2ccc(-c3ccc(C(F)(F)F)cc3)cc2)n(-c2ccc(N3CCNCC3)cc2)n1
inhibition [2]: Dose-dependent effect
Activity (PC-3 [4]): Dose-dependent effect
Activity (SK-BR-3 [5]): Dose-dependent effect
Activity (SK-BR-3 [6]): inactive
Activity (PC-3 [10]): Dose-dependent effect
Activity (PC-3 [11]): inactive
Activity (PC-3 [12]): 48%
Activity (Mus musculus [13]): Non-toxic
Activity (Mus musculus [14]): Active
Activity (Mus musculus [15]): Active
